pIC50: −log10 of the molar value. The source made the active and inactive calls. No cut-off for these calls is given here.
How the values were obtained:
[1] = molecular target: T1, Prostaglandin E2 receptor EP3 subtype (Homo sapiens, UniProt P43115); experiment: Displacement of [3H]PGE2 from human EP3 receptor
T1 sequence (P43115 whole entry): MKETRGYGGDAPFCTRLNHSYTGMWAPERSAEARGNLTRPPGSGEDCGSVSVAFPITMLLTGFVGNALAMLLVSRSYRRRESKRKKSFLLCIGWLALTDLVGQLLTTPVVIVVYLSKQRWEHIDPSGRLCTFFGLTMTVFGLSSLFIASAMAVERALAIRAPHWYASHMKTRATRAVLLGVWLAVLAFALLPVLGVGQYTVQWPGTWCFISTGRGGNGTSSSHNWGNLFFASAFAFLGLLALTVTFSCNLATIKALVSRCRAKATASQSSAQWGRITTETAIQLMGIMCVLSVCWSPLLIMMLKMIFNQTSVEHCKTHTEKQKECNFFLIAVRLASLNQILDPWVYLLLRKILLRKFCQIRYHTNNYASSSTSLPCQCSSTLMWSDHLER
Procedure, shortened: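 Displacement of [3H]-PGE2 from human EP3 receptor membrane preparations was run in buffer. IC50 values come from at least three experiments each.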

[2] = Metabolic stability in rat liver microsomes after 30 mins; assay type: ADME, Microsome; details: read-out: Stability
Procedure, shortened: (§1)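 Compound was incubated 30 min with liver microsomes from each species. Percent parent remaining was measured by LC/MS/MS.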

[3] = molecular target: Prostaglandin F2-alpha receptor (Homo sapiens, UniProt P43088); experiment: Binding affinity to human FP receptor by radioligand binding assay
Homo sapiens [4] = species on record: Homo sapiens; experiment: Selectivity of human FP receptor over human EP3 receptor
Homo sapiens [5] = species on record: Homo sapiens; experiment: Selectivity of human EP1 receptor over human EP3 receptor
Homo sapiens [6] = species on record: Homo sapiens; experiment: Selectivity of human EP2 receptor over human EP3 receptor
[7] = molecular target: T2, Prostaglandin E2 receptor EP1 subtype (Homo sapiens) (UniProt P34995); experiment: Binding affinity to human EP1 receptor at 20 uM by radioligand binding assay
T2 sequence (whole entry): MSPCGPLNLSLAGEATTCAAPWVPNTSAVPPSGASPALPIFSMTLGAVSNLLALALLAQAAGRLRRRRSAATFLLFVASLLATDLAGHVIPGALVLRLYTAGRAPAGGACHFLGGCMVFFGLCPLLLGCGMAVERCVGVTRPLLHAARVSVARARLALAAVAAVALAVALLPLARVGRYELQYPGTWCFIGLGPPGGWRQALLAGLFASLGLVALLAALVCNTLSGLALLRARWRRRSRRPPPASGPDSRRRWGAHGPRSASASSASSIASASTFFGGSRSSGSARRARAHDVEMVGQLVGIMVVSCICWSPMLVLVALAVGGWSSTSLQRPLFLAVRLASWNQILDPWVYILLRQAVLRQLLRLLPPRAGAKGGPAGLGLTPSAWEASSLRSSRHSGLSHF

[8] = Metabolic stability in human liver microsomes after 30 mins; assay type: ADME, Microsome; details: read-out: Stability; procedure, shortened: as §1
Homo sapiens [9] = species on record: Homo sapiens; experiment: Selectivity of human EP4 receptor over human EP3 receptor
[10] = molecular target: T3, Prostaglandin E2 receptor EP2 subtype (Homo sapiens, UniProt P43116); experiment: Binding affinity to human EP2 receptor by radioligand binding assay
[11] = molecular target: T4, Prostaglandin E2 receptor EP3 subtype (Homo sapiens) (UniProt P43115); experiment: Ratio of IC50 for human EP3 receptor in presence of 10% human serum to IC50 for human EP3 receptor in buffer
T4 sequence (whole entry): T1 sequence (P43115 whole entry)
Procedure, shortened: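 Displacement of [3H]-PGE2 from human EP3 membrane preparations was run both with 10% human serum and in buffer alone. Fold-shift is IC50 with serum divided by IC50 in buffer.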

[12] = molecular target: Prostaglandin E2 receptor EP4 subtype (Homo sapiens, UniProt P35408); experiment: Binding affinity to human EP4 receptor by radioligand binding assay
[13] = molecular target: T1, Prostaglandin E2 receptor EP3 subtype; experiment: Antagonist activity at human EP3 receptor expressed in CHO-K1 cells assessed as reversal of inhibition of forskolin-induced cAMP production; assay type: functional, cell-based
Procedure, shortened: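 CHO-K1 cells stably expressing human EP3 were exposed to increasing test compound concentrations for 10 min at 37 °C, with 5 μM forskolin plus 5 nM PGE2 present. Read-out was the block of PGE2's inhibition of the forskolin-induced cAMP rise, giving IC50.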

[14] = Aqueous solubility in 50 mM PSB buffer at pH 7.4 by HPLC analysis; assay type: physicochemical
Procedure, shortened: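 Samples were stirred overnight in 50 mM PSB buffer, pH 7.4, then filtered. Concentration was measured by HPLC against a 5-point standard curve, giving thermodynamic solubility.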

[15] = Metabolic stability in dog liver microsomes after 30 mins; assay type: ADME, Canis lupus familiaris, Microsome; details: read-out: Stability; procedure, shortened: as §1
[16] = Metabolic stability in monkey liver microsomes after 30 mins; assay type: ADME, Macaca mulatta, Microsome; details: rhesus monkey, read-out: Stability; procedure, shortened: as §1
[17] = molecular target: T3, Prostaglandin E2 receptor EP2 subtype; experiment: Binding affinity to human EP2 receptor at 20 uM by radioligand binding assay
[18] = molecular target: T5, Prostaglandin E2 receptor EP1 subtype (Homo sapiens, UniProt P34995); experiment: Binding affinity to human EP1 receptor by radioligand binding assay
T5 sequence (P34995 whole entry): T2 sequence (whole entry)

Chain of Prostaglandin F2-alpha receptor (P43088 whole entry): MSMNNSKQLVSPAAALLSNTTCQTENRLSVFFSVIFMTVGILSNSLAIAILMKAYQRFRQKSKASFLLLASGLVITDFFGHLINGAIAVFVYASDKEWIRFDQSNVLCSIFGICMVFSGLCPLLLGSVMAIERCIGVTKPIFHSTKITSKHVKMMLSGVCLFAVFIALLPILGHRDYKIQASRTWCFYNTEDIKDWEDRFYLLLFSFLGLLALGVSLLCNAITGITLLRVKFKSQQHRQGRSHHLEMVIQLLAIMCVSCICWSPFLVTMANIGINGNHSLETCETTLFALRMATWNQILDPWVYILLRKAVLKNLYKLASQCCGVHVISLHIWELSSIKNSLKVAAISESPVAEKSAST
Chain of Prostaglandin E2 receptor EP4 subtype (P35408 whole entry): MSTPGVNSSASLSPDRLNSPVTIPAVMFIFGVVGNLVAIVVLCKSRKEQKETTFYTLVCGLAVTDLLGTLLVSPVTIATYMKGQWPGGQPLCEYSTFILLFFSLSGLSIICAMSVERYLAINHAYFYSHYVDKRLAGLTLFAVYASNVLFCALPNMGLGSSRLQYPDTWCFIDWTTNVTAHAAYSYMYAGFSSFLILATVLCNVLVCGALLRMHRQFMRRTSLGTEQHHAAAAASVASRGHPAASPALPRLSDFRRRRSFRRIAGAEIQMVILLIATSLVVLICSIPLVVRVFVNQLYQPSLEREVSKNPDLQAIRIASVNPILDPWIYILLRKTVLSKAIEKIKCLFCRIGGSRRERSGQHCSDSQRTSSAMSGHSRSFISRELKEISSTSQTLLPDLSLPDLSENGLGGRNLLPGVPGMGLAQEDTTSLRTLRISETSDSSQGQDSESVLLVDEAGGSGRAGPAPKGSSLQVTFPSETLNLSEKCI
T3 sequence (P43116 whole entry): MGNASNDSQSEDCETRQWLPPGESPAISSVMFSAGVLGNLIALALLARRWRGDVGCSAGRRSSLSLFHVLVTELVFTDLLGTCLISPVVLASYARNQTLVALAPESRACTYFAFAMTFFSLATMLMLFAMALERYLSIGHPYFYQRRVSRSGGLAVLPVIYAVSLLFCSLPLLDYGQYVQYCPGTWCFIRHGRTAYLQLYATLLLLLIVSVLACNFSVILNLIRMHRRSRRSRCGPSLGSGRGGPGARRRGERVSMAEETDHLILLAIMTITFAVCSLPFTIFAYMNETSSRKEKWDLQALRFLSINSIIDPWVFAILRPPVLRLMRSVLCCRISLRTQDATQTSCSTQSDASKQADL

| Structure (SMILES) | pIC50 [1] | remaining at 0.5 h [2] | pIC50 [3] | Selectivity ratio (Homo sapiens [4]) | Selectivity ratio (Homo sapiens [5]) | Selectivity ratio (Homo sapiens [6]) | Activity [7] | remaining at 0.5 h [8] | Selectivity ratio (Homo sapiens [9]) | pIC50 [10] | fold change (FC) [11] | pIC50 [12] | pIC50 [13] | solubility [14] | remaining at 0.5 h [15] | remaining at 0.5 h [16] | Activity [17] | pIC50 [18] |
| --- | --- | --- | --- | --- | --- | --- | --- | --- | --- | --- | --- | --- | --- | --- | --- | --- | --- | --- |
| CC12CCCC(/C=C/C(=O)NS(=O)(=O)c3ccc(F)c(F)c3)=C1N(Cc1ccc(F)c(F)c1)C(=O)C2 (stereo not given) | 8.03 | 82% | 4.79 | > 1000 | > 1000 | > 1000 | inactive | 79% | > 1000 | 5.64 | 3.2 | 5.11 |  |  |  |  |  |  |
| CC12CCCC(/C=C/C(=O)NS(=O)(=O)c3cc(F)c(F)cc3F)=C1N(Cc1ccc(F)c(F)c1)C(=O)C2 (stereo not given) | 8.11 | 89% | 5.42 | > 1000 | > 1000 | > 1000 | inactive | 75% | > 1000 | 4.86 | 9.3 | 5.21 | 8.46 | > 3000 µg/mL | 87% | 54% |  |  |
| COc1cccc(CN2C(=O)CC3(C)CCCC(/C=C/C(=O)NS(=O)(=O)c4ccc(F)c(F)c4)=C23)c1 (stereo not given) | 7.89 | 42% | 5.19 | > 1000 | > 1000 | > 1000 |  | 76% | > 1000 |  | 4.2 | 5.12 |  |  |  |  | inactive | 5.85 |

Source: ChEMBL document CHEMBL1143334, “Peri-substituted hexahydro-indolones as novel, potent and selective human EP3 receptor antagonists” (Bioorg Med Chem Lett, 2009)
